Measured values: ChEMBL document CHEMBL4396889, “From Inhibition to Degradation: Targeting the Antiapoptotic Protein Myeloid Cell Leukemia 1 (MCL1)” (J Med Chem, 2019)
Active and inactive are the calls of the source. No cut-off for these calls is given here.

Assays:
[1] = target: T1, Induced myeloid leukemia cell differentiation protein Mcl-1 (Homo sapiens, UniProt Q07820); assay: Induction of MCL1 long isoform degradation in CRBN-/- human OPM2 cells assessed as protein abundance at 100 nM after 48 hrs by immunoblot analysis relative to control; type: cell-based
Outline: (§1)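 OPM2 multiple myeloma cells, wild type or CRBN-knockout, were treated for 48 h with degrader or DMSO vehicle. MCL1 long and short isoforms were detected by immunoblot and levels compared with DMSO controls.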

[2] = target: T2, Protein cereblon/Induced myeloid leukemia cell differentiation protein Mcl-1 (Homo sapiens) (UniProt Q07820+Q96SW2); assay: Protac activity at Cereblon/MCL1 long isoform in human MM1S cells assessed as MCL1 long isoform level at 300 nM pre-incubated for 72 hrs followed by cycloheximide addition and measured after 120 mins by immunoblot analysis (reference value: 55%); type: cell-based
Outline: (§2)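 Cycloheximide chase: cells were treated for 72 h with DMSO or degrader, with cycloheximide added for the final 30, 60 or 120 min. OPM2 and MM1.S cells were used, and wild-type OPM2 was compared with OPM2 CRBN-/- at 60 and 120 min. MCL1 was detected by immunoblot.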

[3] = target: T1, Induced myeloid leukemia cell differentiation protein Mcl-1; assay: Induction of MCL1 long isoform degradation in CRBN-/- human OPM2 cells assessed as protein abundance at 500 nM after 48 hrs by immunoblot analysis relative to control; type: cell-based; outline: as §1
[4] = target: T1, Induced myeloid leukemia cell differentiation protein Mcl-1; assay: Induction of MCL1 short isoform degradation in CRBN-/- human OPM2 cells assessed as protein abundance at 250 nM after 48 hrs by immunoblot analysis relative to control; type: cell-based; outline: as §1
[5] = target: T2, Protein cereblon/Induced myeloid leukemia cell differentiation protein Mcl-1 (Homo sapiens); assay: Protac activity at Cereblon/MCL1 long isoform in wild type human OPM2 cells assessed as MCL1 long isoform level at 300 nM pre-incubated for 72 hrs followed by cycloheximide addition and measured after 60 mins by immunoblot analysis (reference value: 84%); type: cell-based; outline: as §2
[6] = target: T2, Protein cereblon/Induced myeloid leukemia cell differentiation protein Mcl-1 (Homo sapiens); assay: Protac activity at Cereblon/MCL1 short isoform in wild type human OPM2 cells assessed as MCL1 short isoform abundance at 50 nM after 48 hrs by immunoblot analysis relative to control; type: cell-based
Outline: (§3)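 OPM2 wild-type cells, run alongside the CRBN-/- line, were treated for 48 h with compound or DMSO. The MCL1 long and short isoforms were then measured by immunoblot against the DMSO control.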

[7] = target: T2, Protein cereblon/Induced myeloid leukemia cell differentiation protein Mcl-1 (Homo sapiens); assay: Protac activity at Cereblon/MCL1 short isoform in human OPM2 cells assessed as MCL1 short isoform abundance at 500 nM after 24 hrs by immunoblot analysis relative to control; type: cell-based
[8] = target: T2, Protein cereblon/Induced myeloid leukemia cell differentiation protein Mcl-1 (Homo sapiens); assay: Protac activity at Cereblon/MCL1 long isoform in human MM1S cells assessed as MCL1 long isoform level at 300 nM pre-incubated for 72 hrs followed by cycloheximide addition and measured after 60 mins by immunoblot analysis (reference value: 82%); type: cell-based; outline: as §2
[9] = target: T2, Protein cereblon/Induced myeloid leukemia cell differentiation protein Mcl-1 (Homo sapiens); assay: Protac activity at Cereblon/MCL1 short isoform in wild type human OPM2 cells assessed as MCL1 short isoform abundance at 100 nM after 48 hrs by immunoblot analysis relative to control; type: cell-based; outline: as §3
[10] = target: T2, Protein cereblon/Induced myeloid leukemia cell differentiation protein Mcl-1 (Homo sapiens); assay: Protac activity at Cereblon/MCL1 long isoform in human OPM2 cells assessed as MCL1 long isoform level at 300 nM pre-incubated for 72 hrs followed by cycloheximide addition and measured after 30 mins by immunoblot analysis (reference value: 98%); type: cell-based; outline: as §2
[11] = target: T2, Protein cereblon/Induced myeloid leukemia cell differentiation protein Mcl-1 (Homo sapiens); assay: Protac activity at Cereblon/MCL1 long isoform in human OPM2 cells assessed as MCL1 long isoform level at 300 nM pre-incubated for 72 hrs followed by cycloheximide addition and measured after 120 mins by immunoblot analysis (reference value: 58%); type: cell-based; outline: as §2
[12] = target: T2, Protein cereblon/Induced myeloid leukemia cell differentiation protein Mcl-1 (Homo sapiens); assay: Protac activity at Cereblon/MCL1 in human OPM2 cells assessed as protein abundance at 250 nM after 48 hrs by immunoblot analysis relative to control; type: cell-based; outline: as §1
[13] = target: T2, Protein cereblon/Induced myeloid leukemia cell differentiation protein Mcl-1 (Homo sapiens); assay: Protac activity at Cereblon/MCL1 in human OPM2 cells assessed as protein abundance at 500 nM after 48 hrs by immunoblot analysis relative to control; type: cell-based; outline: as §1
[14] = target: T2, Protein cereblon/Induced myeloid leukemia cell differentiation protein Mcl-1 (Homo sapiens); assay: Protac activity at Cereblon/MCL1 short isoform in human MM1S cells assessed as MCL1 short isoform level at 300 nM pre-incubated for 72 hrs followed by cycloheximide addition and measured after 120 mins by immunoblot analysis (reference value: 80%); type: cell-based; outline: as §2
[15] = target: T2, Protein cereblon/Induced myeloid leukemia cell differentiation protein Mcl-1 (Homo sapiens); assay: Protac activity at Cereblon/MCL1 long isoform in human MM1S cells assessed as MCL1 long isoform level at 300 nM pre-incubated for 72 hrs followed by cycloheximide addition and measured after 30 mins by immunoblot analysis (reference value: 96%); type: cell-based; outline: as §2
[16] = target: T2, Protein cereblon/Induced myeloid leukemia cell differentiation protein Mcl-1 (Homo sapiens); assay: Protac activity at Cereblon/MCL1 long isoform in wild type human OPM2 cells assessed as MCL1 long isoform level at 300 nM pre-incubated for 72 hrs followed by cycloheximide addition and measured after 120 mins by immunoblot analysis (reference value: 53%); type: cell-based; outline: as §2
[17] = target: T2, Protein cereblon/Induced myeloid leukemia cell differentiation protein Mcl-1 (Homo sapiens); assay: Protac activity at Cereblon/MCL1 short isoform in human OPM2 cells assessed as MCL1 short isoform abundance at 100 nM after 24 hrs by immunoblot analysis relative to control; type: cell-based
[18] = target: T1, Induced myeloid leukemia cell differentiation protein Mcl-1; assay: Induction of MCL1 long isoform degradation in CRBN-/- human OPM2 cells assessed as protein abundance at 300 nM pre-incubated for 72 hrs followed by cycloheximide addition and measured after 120 mins by immunoblot analysis (reference value: 37%); type: cell-based; outline: as §2
[19] = target: T1, Induced myeloid leukemia cell differentiation protein Mcl-1; assay: Induction of MCL1 short isoform degradation in CRBN-/- human OPM2 cells assessed as protein abundance at 300 nM pre-incubated for 72 hrs followed by cycloheximide addition and measured after 60 mins by immunoblot analysis (reference value: 57%); type: cell-based; outline: as §2
[20] = test system: OPM-2; assay: Cytotoxicity against CRBN-/- human OPM2 cells assessed as reduction in cell viability at 50 to 10000 nM after 48 hrs by CellTiter-96 Cell Viability Assay; type: cell-based; details: opm-2, 48 h, 10 µM
[21] = target: T1, Induced myeloid leukemia cell differentiation protein Mcl-1; assay: Induction of MCL1 short isoform degradation in CRBN-/- human OPM2 cells assessed as protein abundance at 100 nM after 48 hrs by immunoblot analysis relative to control; type: cell-based; outline: as §1
[22] = target: T2, Protein cereblon/Induced myeloid leukemia cell differentiation protein Mcl-1 (Homo sapiens); assay: Protac activity at N-terminal His-tagged human MCL1 expressed in Escherichia coli/Cereblon in human OPM2 cell lysate assessed as ternary complex formation at 500 nM incubated for 4 hrs followed by cell lysate addition after overnight incubation by SDS-PAGE/immunoblot analysis
[23] = target: T2, Protein cereblon/Induced myeloid leukemia cell differentiation protein Mcl-1 (Homo sapiens); assay: Protac activity at Cereblon/MCL1 long isoform in human OPM2 cells assessed as MCL1 long isoform abundance at 50 nM after 24 hrs by immunoblot analysis relative to control; type: cell-based
[24] = target: T1, Induced myeloid leukemia cell differentiation protein Mcl-1; assay: Induction of MCL1 short isoform degradation in CRBN-/- human OPM2 cells assessed as protein abundance at 500 nM after 48 hrs by immunoblot analysis relative to control; type: cell-based; outline: as §1
[25] = target: T1, Induced myeloid leukemia cell differentiation protein Mcl-1; assay: Induction of MCL1 long isoform degradation in CRBN-/- human OPM2 cells assessed as protein abundance at 250 nM after 48 hrs by immunoblot analysis relative to control; type: cell-based; outline: as §1
[26] = target: T2, Protein cereblon/Induced myeloid leukemia cell differentiation protein Mcl-1 (Homo sapiens); assay: Protac activity at Cereblon/MCL1 in human OPM2 cells assessed as protein abundance at 100 nM after 48 hrs by immunoblot analysis relative to control; type: cell-based; outline: as §1
[27] = target: T2, Protein cereblon/Induced myeloid leukemia cell differentiation protein Mcl-1 (Homo sapiens); assay: Protac activity at Cereblon/MCL1 in human OPM2 cells assessed as protein abundance at 1 uM after 48 hrs by immunoblot analysis relative to control; type: cell-based; outline: as §1

T2 sequence (Q07820 whole entry, looked up, canonical isoform): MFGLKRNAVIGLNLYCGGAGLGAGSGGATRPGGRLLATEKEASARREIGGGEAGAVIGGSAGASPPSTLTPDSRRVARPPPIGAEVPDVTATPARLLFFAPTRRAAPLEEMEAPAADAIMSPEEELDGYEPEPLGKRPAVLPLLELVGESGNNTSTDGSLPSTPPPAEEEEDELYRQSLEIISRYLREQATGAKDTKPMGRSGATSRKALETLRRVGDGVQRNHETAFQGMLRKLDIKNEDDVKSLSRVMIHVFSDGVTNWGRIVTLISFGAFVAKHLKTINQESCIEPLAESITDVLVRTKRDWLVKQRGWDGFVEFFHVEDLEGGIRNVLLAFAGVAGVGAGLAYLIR
T2 sequence (Q96SW2 whole entry, looked up, canonical isoform): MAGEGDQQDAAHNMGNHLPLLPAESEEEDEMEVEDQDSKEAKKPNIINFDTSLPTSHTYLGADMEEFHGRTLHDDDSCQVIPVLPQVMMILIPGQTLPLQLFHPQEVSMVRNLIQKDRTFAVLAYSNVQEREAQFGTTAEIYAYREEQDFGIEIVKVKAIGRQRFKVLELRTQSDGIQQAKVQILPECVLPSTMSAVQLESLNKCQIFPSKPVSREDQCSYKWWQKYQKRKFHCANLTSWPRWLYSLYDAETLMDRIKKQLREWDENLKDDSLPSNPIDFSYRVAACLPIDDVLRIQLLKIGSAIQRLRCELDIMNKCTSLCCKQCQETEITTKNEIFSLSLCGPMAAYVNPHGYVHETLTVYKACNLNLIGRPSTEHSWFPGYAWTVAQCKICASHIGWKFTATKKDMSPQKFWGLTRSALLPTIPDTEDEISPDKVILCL
T1 sequence (Q07820 whole entry, canonical isoform): as the sequence (Q07820 whole entry, looked up, canonical isoform) above

Work on `Cc1nn(C)c(COc2ccc(N3CCN(S(=O)(=O)N(C)C)CC3)cc2)c1-c1cccc2c(CCCOc3cccc4ccccc34)c(C(=O)O)n(CCN3CCN(C(=O)COc4cccc5c4C(=O)N(C4CCC(=O)NC4=O)C5=O)CC3)c12` (configuration not stated) yielded an Activity [1] of 90%, an Activity [2] of 40% and an Activity [3] of 100%. The Activity [4] was 97%, the Activity [5] was 66% and the Activity [6] was 79%. For the same molecule, the Activity [7] was 22%, the Activity [8] was 58% and the Activity [9] was 53%. It also gave an Activity [10] of 88%, an Activity [11] of 24% and an Activity [12] of 63%. For the same molecule, the Activity [13] was 58%, the Activity [14] was 34% and the Activity [15] was 90%. For the same molecule, the Activity [16] was 16%, the Activity [17] was 59% and the Activity [18] was 39%. For the same molecule, the Activity [19] was 64%, the Activity [20] was “Toxic” and the Activity [21] was 100%. For the same molecule, the Activity [22] was “Active”, the Activity [23] was 97% and the Activity [24] was 100%. It also gave an Activity [25] of 85%, an Activity [26] of 63% and an Activity [27] of 110%.
